Data published in ChEMBL document CHEMBL4732053, “Design, synthesis and structure-activity relationship study of novel urea compounds as FGFR1 inhibitors to treat metastatic triple-negative breast cancer” (Eur J Med Chem, 2021).
The source made the active and inactive calls. No cut-off for these calls is given here.

Experiments:
[1] = system: MDA-MB-231; assay: Cytotoxicity against human MDA-MB-231 cells assessed as reduction in cell viability incubated for 48 hrs by MTT assay; type: functional, cell-based; details: MDA-MB-231, 48 h
In short: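 MTT assay in MDA-MB-231 cells grown in DMEM with 10% heat-inactivated FBS at 37 °C and 5% CO2. Cells were seeded at 8000 per well, left 24 h, then exposed for 48 h to 0–25 μM in DMEM with 2% FBS (final DMSO 0.1%). MTT (0.5 mg/mL) was added for 2 h, formazan was dissolved in DMSO and read at 570 nm. Runs were in triplicate and IC50 was derived from the curves.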

[2] = target: DAT (sodium-dependent dopamine transporter) (Homo sapiens, UniProt Q01959); assay: Inhibition of DAT (unknown origin) at 10 uM relative to control
In short: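 Primary radioligand-binding screen by the NIMH Psychoactive Drug Screening Program. Each compound was tested at a final concentration of 10 μM in triplicate or quadruplicate, and % inhibition was recorded. Data are mean ± SEM of four independent experiments. Compounds reaching at least 50% antagonist activity went on to secondary dose-response assays.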

[3] = target: Sodium-dependent dopamine transporter (Homo sapiens, UniProt Q01959); assay: Inhibition of DAT (unknown origin)
[4] = Metabolic stability in Sprague-Dawley rat liver microsomes assessed as parent compound remaining in presence of NADPH measured up to 60 mins by LC-MS/MS analysis; type: ADME, Microsome; details: 1 h
In short: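 Pooled male Sprague-Dawley rat liver microsomes (6.2% mixture in potassium phosphate buffer) were used with an NADPH regenerating system. Compound, diluted to 5 μM before mixing, was prewarmed 10 min at 37 °C, then incubated with microsomes at 37 °C with shaking. Samples taken at 0, 5, 15, 30 and 60 min were quenched in ice-cold acetonitrile and centrifuged. Analysis was by LC-MS/MS, giving % remaining versus T0 from peak area ratios. Three independent experiments in triplicate.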

[5] = system: MDA-MB-231; assay: Induction of apoptosis in human MDA-MB-231 cells incubated for 48 hrs; type: functional, cell-based
[6] = system: MDA-MB-231; assay: Induction of apoptosis in human MDA-MB-231 cells at 1 uM incubated for 48 hrs; type: functional, cell-based
[7] = system: MDA-MB-231; assay: Induction of apoptosis in human MDA-MB-231 cells assessed as fold increase in apoptotic index at 5 uM relative to control; type: functional
[8] = system: MDA-MB-231; assay: Effect on cell cycle in human MDA-MB-231 cells at 0 to 5 uM; type: functional, cell-based; details: dose 0-5 µM
[9] = system: MDA-MB-231; assay: Induction of apoptosis in human MDA-MB-231 cells assessed as caspase-3 cleavage; type: functional, cell-based
In short: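 MDA-MB-231 cells treated 48 h, lysed on ice in RIPA buffer with protease and phosphatase inhibitors, then centrifuged. Equal protein loads were run on SDS-PAGE and transferred to PVDF. Blots were probed for cleaved caspase-3 and total caspase-3 (1:1000), with β-tubulin (1:2000) as loading control. Detection used HRP chemiluminescence with goat anti-rabbit secondary, and bands were quantified by densitometry.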

[10] = target: Fibroblast growth factor receptor 1 (Homo sapiens) (UniProt P11362); assay: Inhibition of FGFR1 phosphorylation in human […] cells at 3 to 6 uM incubated for 48 hrs in presence of bFGF by immunoblotting analysis; type: cell-based; details: MDA-MB-231, dose 3-6 µM
In short: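 MDA-MB-231 cells treated 48 h with or without bFGF, lysed in RIPA buffer with protease and phosphatase inhibitors. Equal protein loads were run on SDS-PAGE and transferred to PVDF. Blots were probed with anti-pFGFR1 (1:1000), using β-tubulin (1:2000) as loading control. Bands were detected by HRP chemiluminescence and quantified by densitometry; n = 3.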

DAT (sodium-dependent dopamine transporter), sequence (Q01959 whole entry): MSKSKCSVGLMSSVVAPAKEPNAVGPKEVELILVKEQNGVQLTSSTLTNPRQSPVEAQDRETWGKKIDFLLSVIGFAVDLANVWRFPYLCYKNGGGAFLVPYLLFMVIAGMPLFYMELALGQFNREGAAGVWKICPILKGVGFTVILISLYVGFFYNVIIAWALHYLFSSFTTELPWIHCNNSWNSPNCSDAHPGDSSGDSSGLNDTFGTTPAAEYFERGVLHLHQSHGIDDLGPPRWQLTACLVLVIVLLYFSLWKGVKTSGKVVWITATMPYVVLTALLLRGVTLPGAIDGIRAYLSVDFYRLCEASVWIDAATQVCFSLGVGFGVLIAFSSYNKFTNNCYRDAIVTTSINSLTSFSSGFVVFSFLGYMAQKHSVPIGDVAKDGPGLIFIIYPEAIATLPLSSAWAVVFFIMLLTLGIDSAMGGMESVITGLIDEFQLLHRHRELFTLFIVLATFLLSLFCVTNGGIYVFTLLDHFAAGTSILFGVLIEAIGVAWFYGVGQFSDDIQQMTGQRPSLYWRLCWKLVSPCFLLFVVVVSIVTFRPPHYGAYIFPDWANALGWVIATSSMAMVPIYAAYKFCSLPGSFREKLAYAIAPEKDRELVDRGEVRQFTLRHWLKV
Sodium-dependent dopamine transporter, sequence (Q01959 whole entry): as above
Fibroblast growth factor receptor 1 (Homo sapiens), sequence (P11362 22-822 limits assumed): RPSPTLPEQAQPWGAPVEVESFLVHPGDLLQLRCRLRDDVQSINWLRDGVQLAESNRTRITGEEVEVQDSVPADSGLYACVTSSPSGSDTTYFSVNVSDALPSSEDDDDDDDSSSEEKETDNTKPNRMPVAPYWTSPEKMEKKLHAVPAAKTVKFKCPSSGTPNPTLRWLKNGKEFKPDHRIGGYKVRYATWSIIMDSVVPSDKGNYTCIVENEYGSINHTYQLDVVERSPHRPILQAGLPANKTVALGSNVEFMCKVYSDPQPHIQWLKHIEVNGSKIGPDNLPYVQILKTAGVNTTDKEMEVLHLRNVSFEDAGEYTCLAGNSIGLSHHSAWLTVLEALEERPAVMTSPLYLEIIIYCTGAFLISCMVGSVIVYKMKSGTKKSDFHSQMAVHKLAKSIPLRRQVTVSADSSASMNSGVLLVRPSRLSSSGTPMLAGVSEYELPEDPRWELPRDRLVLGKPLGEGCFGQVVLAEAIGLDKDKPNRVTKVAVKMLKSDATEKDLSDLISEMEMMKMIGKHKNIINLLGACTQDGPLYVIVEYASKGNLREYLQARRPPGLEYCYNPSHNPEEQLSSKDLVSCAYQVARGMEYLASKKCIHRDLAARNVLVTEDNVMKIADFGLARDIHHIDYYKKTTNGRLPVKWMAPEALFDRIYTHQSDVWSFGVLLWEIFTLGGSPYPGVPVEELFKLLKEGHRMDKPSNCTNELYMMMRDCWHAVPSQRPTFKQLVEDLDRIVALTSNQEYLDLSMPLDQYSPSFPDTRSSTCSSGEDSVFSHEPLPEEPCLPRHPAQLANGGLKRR

Row | Structure (SMILES) | IC50 [1] [µM] | inhibition at 10 µM [2] [%] | also measured
1 | CN(CCCCC(c1ccc(F)cc1)c1ccc(F)cc1)C(=O)N(C)c1ccc(Cl)c(C(F)(F)F)c1 | > 20 | 26 | 
2 | O=C(NCCCC(c1ccc(F)cc1)c1ccc(F)cc1)Nc1ccc(Cl)c(C(F)(F)F)c1 | 3.5 | 86 | Ki [3]: 0.141 µM
3 | Cc1cc(Cl)ccc1NC(=O)NCCCCC(c1ccc(F)cc1)c1ccc(F)cc1 | > 20 | 58 | Ki [3]: 0.118 µM
4 | O=C(NCCCCC(c1ccc(F)cc1)c1ccc(F)cc1)Nc1cccc(Cl)c1 | 5.07 |  | 
5 | O=C(NCCCCC(c1ccc(F)cc1)c1ccc(F)cc1)Nc1ccc(Br)cc1I | > 20 |  | 
6 | O=C(NCCCCCC(c1ccc(F)cc1)c1ccc(F)cc1)Nc1ccc(Cl)c(C(F)(F)F)c1 | 2.57 | 77 | Ki [3]: 0.399 µM
7 | O=C(NCCCCC(c1ccc(F)cc1)c1ccc(F)cc1)Nc1ccc(I)cc1 | 11.8 | 24 | 
8 | O=C(Nc1ccc(Cl)c(C(F)(F)F)c1)OCCCCC(c1ccc(F)cc1)c1ccc(F)cc1 | 4.58 | 49 | 
9 | OC1(c2ccc(Cl)c(C(F)(F)F)c2)CCN(CCCC(c2ccc(F)cc2)c2ccc(F)cc2)CC1 [PENFLURIDOL] | 2.3 |  | 
10 | CC(=O)Nc1cc(NC(=O)NCCCCC(c2ccc(F)cc2)c2ccc(F)cc2)ccc1Cl | 9.12 | 76 | Ki [3]: 0.609 µM
11 | Nc1cc(NC(=O)NCCCCC(c2ccc(F)cc2)c2ccc(F)cc2)ccc1Cl | 9.24 |  | 
12 | COc1ccc(C(CCCCNC(=O)Nc2ccc(Cl)c([N+](=O)[O-])c2)c2ccc(OC)cc2)cc1 | 3.99 | 64 | Ki [3]: 0.144 µM
13 | COC(=O)c1ccc(NC(=O)NCCCCC(c2ccc(F)cc2)c2ccc(F)cc2)cc1C(F)(F)F | 4.43 |  | 
14 | O=C(NCCCCC(c1ccc(F)cc1)c1ccc(F)cc1)Nc1ccc(Cl)c(C(F)(F)F)c1 | 3.15 | 90 | Stabilty [4]: Stable; Ki [3]: 0.0065 µM
15 | O=C(NCCCCC(c1ccc(F)cc1)c1ccc(F)cc1)Nc1ccc(Cl)c([N+](=O)[O-])c1 | 4.06 |  | 
16 | CN(CCCCC(c1ccc(F)cc1)c1ccc(F)cc1)C(=O)Nc1ccc(Cl)c(C(F)(F)F)c1 | 6.02 | 73 | Ki [3]: 0.998 µM
17 | Fc1ccc(C(CCCCN(c2ccc(F)cc2)c2ccc(F)cc2)c2ccc(F)cc2)cc1 | > 20 |  | 
18 | Cc1cccc(NC(=O)NCCCCC(c2ccc(F)cc2)c2ccc(F)cc2)c1 | > 20 |  | 
19 | Cc1ccc(NC(=O)NCCCCC(c2ccc(F)cc2)c2ccc(F)cc2)cc1 | > 20 |  | 
20 | O=C(NCCCCC(c1ccc(F)cc1)c1ccc(F)cc1)Nc1cccc([N+](=O)[O-])c1 | 3.79 |  | 
21 | CC(=O)Nc1ccc(C(CCCCNC(=O)Nc2ccc(Cl)c(C(F)(F)F)c2)c2ccc(NC(C)=O)cc2)cc1 | > 20 |  | 
22 | O=C(NCCCCC(c1ccc([N+](=O)[O-])cc1)c1ccc([N+](=O)[O-])cc1)Nc1ccc(Cl)c(C(F)(F)F)c1 | 1.23 |  | 
23 | Fc1ccc(C(CCCCOC2COC(c3ccccc3)OC2)c2ccc(F)cc2)cc1 (configuration not stated) | > 20 |  | 
24 | O=C(NCCCCN(c1ccc(F)cc1)c1ccc(F)cc1)Nc1ccc(Cl)c(C(F)(F)F)c1 | 5.04 | 85 | Ki [3]: 0.043 µM
25 | Cc1ccc(NC(=O)NCCCCC(c2ccc(F)cc2)c2ccc(F)cc2)cc1C | > 20 | 79 | Ki [3]: 0.08 µM
26 | Cc1ccc(NC(=O)NCCCCN(c2ccc(F)cc2)c2ccc(F)cc2)cc1C | > 20 |  | 
27 | Cc1ccc(C(CCCCNC(=O)Nc2ccc(Cl)cc2)c2ccc(C)cc2)cc1 | 17.9 | 59 | Ki [3]: 0.535 µM

Row | Structure (SMILES) | IC50 [1] [µM] | inhibition at 10 µM [2] [%] | also measured
28 | COc1ccc(C(CCCCNC(=O)Nc2ccc(Cl)c(C(F)(F)F)c2)c2ccc(OC)cc2)cc1 | 3.3 | 75 | Ki [3]: 0.04 µM
29 | O=C(NCCCCCc1ccc(F)cc1)Nc1ccc(Cl)c(C(F)(F)F)c1 | 5.44 |  | 
30 | O=C(NCCCCC(c1ccc(F)cc1)c1ccc(F)cc1)Nc1cccc(C(F)(F)F)c1 | 3.38 |  | 
31 | O=C(NCCCCC(c1ccc(F)cc1)c1ccc(F)cc1)Nc1ccc(Cl)cc1C(F)(F)F | > 20 | 20 | 
32 | O=C(Nc1ccc(Cl)c(C(F)(F)F)c1)N1CCC(C(c2ccc(F)cc2)c2ccc(F)cc2)CC1 | 11.4 | 52 | Ki [3]: 1.59 µM
33 | O=C(NCCCCN(c1ccc(F)cc1)c1ccc(F)cc1)Nc1ccc(Br)cc1I | > 20 |  | 
34 | Nc1ccc(C(CCCCNC(=O)Nc2ccc(Cl)c(C(F)(F)F)c2)c2ccc(N)cc2)cc1 | 12.2 |  | 
35 | O=C(Nc1ccc(Cl)c(C(F)(F)F)c1)N1CCC(CC(c2ccc(F)cc2)c2ccc(F)cc2)CC1 | 4.84 | 24 | 
36 | O=C(NCCCCN(c1ccc(F)cc1)c1ccc(F)cc1)Nc1ccc(Cl)cc1 | > 20 | 68 | Ki [3]: 0.405 µM
37 | Cc1ccc(C(CCCCNC(=O)Nc2ccc(Cl)c(C(F)(F)F)c2)c2ccc(C)cc2)cc1 | 2.51 | 38 | 
38 | O=C(NCCCCC(c1ccc(F)cc1)c1ccc(F)cc1)Nc1ccc(C(F)(F)F)cc1 | 2.78 |  | 
39 | Fc1ccc(C(CCCCOCc2ccc(Oc3ccc(Cl)cc3)cc2)c2ccc(F)cc2)cc1 | > 20 |  | 
40 | CC(=O)Nc1ccc(NC(=O)NCCCCC(c2ccc(F)cc2)c2ccc(F)cc2)cc1 | > 20 |  | 
41 | O=C(CCCCC(c1ccc(F)cc1)c1ccc(F)cc1)Nc1ccc(Cl)c(C(F)(F)F)c1 | 11.4 | 33 | 
42 | O=C(NCCCCC(c1ccc(F)cc1)c1ccc(F)cc1)Nc1ccc([N+](=O)[O-])c(Cl)c1 | 3.47 |  | 
43 | O=C(NCCCCC(c1ccc(F)cc1)c1ccc(F)cc1)Nc1ccc(C(=O)O)c(C(F)(F)F)c1 | > 20 |  | 
44 | O=C(NCCCCC(c1ccc(F)cc1)c1ccc(F)cc1)c1ccc(Cl)c(C(F)(F)F)c1 | 11.7 | 51 | Ki [3]: 0.603 µM
45 | Fc1ccc(C(CCCCNC(=S)Nc2ccc(Cl)c(C(F)(F)F)c2)c2ccc(F)cc2)cc1 | 3.66 |  | 
46 | O=C(NCCCCC(c1ccccc1)c1ccccc1)Nc1ccc(Cl)c(C(F)(F)F)c1 | 5.72 |  | 
47 | O=C(NCCCCC(c1ccc(F)cc1)c1ccc(F)cc1)Nc1ccc([N+](=O)[O-])cc1 | 6.47 |  | 
48 | O=C(NCCCCC(c1ccc(OC(F)(F)F)cc1)c1ccc(OC(F)(F)F)cc1)Nc1ccc(Cl)c(C(F)(F)F)c1 | 1.69 |  | 
49 | O=C(NCCCCC(c1ccc(F)cc1)c1ccc(F)cc1)Nc1ccc([N+](=O)[O-])c(C(F)(F)F)c1 | 4.55 |  | Stabilty [4]: Stable; Activity [5]: Dose-dependent effect; Activity [6]: Active; fold change (FC) [7]: 10.6; Activity [8]: inactive; Activity [9]: Active; inhibition [10]: Active
50 | O=C(Nc1ccc(Cl)c(C(F)(F)F)c1)N1CCC(=C(c2ccc(F)cc2)c2ccc(F)cc2)CC1 | 5.65 |  | 
51 | O=C(OCCCC(c1ccc(F)cc1)c1ccc(F)cc1)c1cc(Cl)c(OCc2ccccc2)c(Cl)c1 | > 20 |  | 
52 | Nc1ccc(NC(=O)NCCCCC(c2ccc(F)cc2)c2ccc(F)cc2)cc1 | > 20 |  | 
53 | O=C(NCCCCN(c1ccc(F)cc1)c1ccc(F)cc1)Nc1ccc(I)cc1 | > 20 |  | 
54 | O=S(=O)(c1ccc(Cl)c(C(F)(F)F)c1)N1CCN(CCCCC(c2ccc(F)cc2)c2ccc(F)cc2)CC1 | > 20 |  | 
